≈ marks a conversion by molar mass, not a printed value.
Tests used:
[1] = test system: Bacillus cereus; assay: Antibacterial activity against Bacillus cereus after 24 hrs by agar streak dilution method; assay type: functional
Outline: (§1)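 MIC by agar streak dilution. Graded amounts of DMSO stock (100 μg/mL) were mixed into molten sterile nutrient agar and poured 4–5 mm deep. Serial concentrations spanned 3.12–100 µg/mL. Plates were inoculated with about 10⁵ CFU/mL of bacterial suspension and incubated at (37 ± 1) °C for 24 h. Each value is the mean of three independent experiments.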

[2] = test system: Shigella flexneri; assay: Antibacterial activity against Shigella flexneri after 24 hrs by agar streak dilution method; assay type: functional; outline: as §1
[3] = test system: Pseudomonas aeruginosa; assay: Antibacterial activity against Pseudomonas aeruginosa at 100 ug/disc after 24 hrs by disc diffusion method; assay type: functional; settings: read-out: DIZ
Outline: (§2)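 Paper disc diffusion on autoclaved Mueller-Hinton agar poured 5 mm deep. Agar was swab-inoculated with 10⁵ CFU/mL suspension (0.5 McFarland). Discs 6.25 mm across were soaked in compound solution in DMSO (3.12–100 µg/mL) and plates incubated 24 h at (37 ± 1) °C. Read-out was inhibition zone (mm). DMSO control disc; ciprofloxacin or ketoconazole reference, 100 µg/disc. Mean of three independent experiments.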

[4] = test system: Aspergillus fumigatus; assay: Antifungal activity against Aspergillus fumigatus at 100 ug/disc after 24 hrs by disc diffusion method; assay type: functional; settings: read-out: DIZ; outline: as §2
[5] = test system: Aspergillus fumigatus; assay: Antifungal activity against Aspergillus fumigatus after 48 hrs by agar streak dilution method; assay type: functional
Outline: (§3)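 Fungal MIC by agar streak dilution on Sabouraud dextrose agar, poured 4–5 mm deep. Compound from a DMSO stock (100 μg/mL) was incorporated at serial concentrations of 3.12–100 µg/mL. Plates were inoculated with about 10⁵ CFU/mL of suspension and incubated at (37 ± 1) °C for 48 h. Each value is the mean of three independent experiments.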

[6] = test system: Candida albicans; assay: Antifungal activity against Candida albicans after 48 hrs by agar streak dilution method; assay type: functional; outline: as §3
[7] = test system: Candida albicans; assay: Antifungal activity against Candida albicans at 100 ug/disc after 24 hrs by disc diffusion method; assay type: functional; settings: read-out: DIZ; outline: as §2
[8] = test system: Aspergillus clavatus; assay: Antifungal activity against Aspergillus clavatus at 100 ug/disc after 24 hrs by disc diffusion method; assay type: functional; settings: read-out: DIZ; outline: as §2
[9] = test system: Aspergillus niger; assay: Antifungal activity against Aspergillus niger at 100 ug/disc after 24 hrs by disc diffusion method; assay type: functional; settings: read-out: DIZ; outline: as §2
[10] = test system: Salmonella typhi; assay: Antibacterial activity against Salmonella Typhi after 24 hrs by agar streak dilution method; assay type: functional, Salmonella enterica subsp. enterica serovar Typhi; settings: Salmonella enterica
Outline: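 Agar streak dilution: DMSO stock (100 µg/mL) graded into molten sterile nutrient agar, poured 4–5 mm deep and solidified. Plates carry serial dilutions spanning 3.12–100 µg/mL. Applied ~10⁵ CFU/mL suspension, then incubated 24 h at (37 ± 1) °C. MIC read as the lowest inhibitory concentration; each value is the mean of three independent experiments.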

[11] = test system: Pseudomonas aeruginosa; assay: Antibacterial activity against Pseudomonas aeruginosa […] after 24 hrs by agar streak dilution method; assay type: functional
[12] = test system: Klebsiella pneumoniae; assay: Antibacterial activity against Klebsiella pneumoniae […] after 24 hrs by agar streak dilution method; assay type: functional
[13] = test system: Aspergillus niger; assay: Antifungal activity against Aspergillus niger after 48 hrs by agar streak dilution method; assay type: functional; outline: as §3
[14] = test system: Salmonella typhi; assay: Antibacterial activity against Salmonella Typhi at 100 ug/disc after 24 hrs by disc diffusion method; assay type: functional, Salmonella enterica subsp. enterica serovar Typhi; settings: Salmonella enterica, read-out: DIZ
Outline: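 Paper disc diffusion on Mueller-Hinton agar poured 5 mm deep; 10⁵ CFU/mL suspension (0.5 McFarland) swabbed over surface. 6.25 mm filter paper discs soaked in compound in DMSO, incubated 24 h at (37 ± 1) °C; inhibition zone diameter in mm. DMSO disc as blank; ciprofloxacin 100 µg/disc as reference. Mean of three independent experiments.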

[15] = test system: Klebsiella pneumoniae; assay: Antibacterial activity against Klebsiella pneumoniae at 100 ug/disc after 24 hrs by disc diffusion method; assay type: functional; settings: read-out: DIZ; outline: as §2
[16] = test system: Bacillus cereus; assay: Antibacterial activity against Bacillus cereus at 100 ug/disc after 24 hrs by disc diffusion method; assay type: functional; settings: read-out: DIZ; outline: as §2
[17] = test system: Proteus vulgaris; assay: Antibacterial activity against Proteus vulgaris at 100 ug/disc after 24 hrs by disc diffusion method; assay type: functional; settings: read-out: DIZ; outline: as §2
[18] = test system: Shigella flexneri; assay: Antibacterial activity against Shigella flexneri at 100 ug/disc after 24 hrs by disc diffusion method; assay type: functional; settings: read-out: DIZ; outline: as §2
[19] = test system: Staphylococcus aureus; assay: Antibacterial activity against Staphylococcus aureus at 100 ug/disc after 24 hrs by disc diffusion method; assay type: functional; settings: read-out: DIZ; outline: as §2
[20] = test system: Staphylococcus aureus; assay: Antibacterial activity against Staphylococcus aureus after 24 hrs by agar streak dilution method; assay type: functional; outline: as §1
[21] = test system: Proteus vulgaris; assay: Antibacterial activity against Proteus vulgaris after 24 hrs by agar streak dilution method; assay type: functional; outline: as §1
[22] = test system: Escherichia coli; assay: Antibacterial activity against Escherichia coli at 100 ug/disc after 24 hrs by disc diffusion method; assay type: functional; settings: read-out: DIZ; outline: as §2
[23] = test system: Aspergillus clavatus; assay: Antifungal activity against Aspergillus clavatus after 48 hrs by agar streak dilution method; assay type: functional; outline: as §3
[24] = test system: Escherichia coli; assay: Antibacterial activity against Escherichia coli after 24 hrs by agar streak dilution method; assay type: functional; outline: as §1

| SMILES | MIC [1] | MIC [2] | zone of inhibition at 100 µg/disc [3] | zone of inhibition at 100 µg/disc [4] | MIC [5] | MIC [6] | zone of inhibition at 100 µg/disc [7] | zone of inhibition at 100 µg/disc [8] | zone of inhibition at 100 µg/disc [9] | MIC [10] | MIC [11] | MIC [12] | MIC [13] | zone of inhibition at 100 µg/disc [14] | zone of inhibition at 100 µg/disc [15] | zone of inhibition at 100 µg/disc [16] | zone of inhibition at 100 µg/disc [17] | zone of inhibition at 100 µg/disc [18] | zone of inhibition at 100 µg/disc [19] | MIC [20] | also measured |
| --- | --- | --- | --- | --- | --- | --- | --- | --- | --- | --- | --- | --- | --- | --- | --- | --- | --- | --- | --- | --- | --- |
| CCN1CCN(CC2SC(c3ccccc3)N(c3ccc(Nc4nc(Oc5cc(=O)n(C)c6ccccc56)nc(N(C)C)n4)cc3)C2=O)CC1 (stereo unspecified) | 100 µg/mL (≈ 145 µM) | 100 µg/mL (≈ 145 µM) | 13 mm | < 10 mm | 100 µg/mL (≈ 145 µM) | 100 µg/mL (≈ 145 µM) | 14 mm | < 10 mm | 12 mm | 50 µg/mL (≈ 72.3 µM) | 100 µg/mL (≈ 145 µM) | 100 µg/mL (≈ 145 µM) | 100 µg/mL (≈ 145 µM) | 16 mm | < 10 mm | 16 mm | 15 mm | 12 mm | 14 mm | 100 µg/mL (≈ 145 µM) | MIC [21]: 100 µg/mL (≈ 145 µM); zone of inhibition at 100 µg/disc [22]: 22 mm; MIC [23]: 100 µg/mL (≈ 145 µM); MIC [24]: 25 µg/mL (≈ 36.1 µM) |
| CCN1CCN(CC2SC(c3ccc(Cl)cc3Cl)N(c3ccc(Nc4nc(Oc5cc(=O)n(C)c6ccccc56)nc(N(C)C)n4)cc3)C2=O)CC1 (stereo unspecified) | 12.5 µg/mL (≈ 16.4 µM) | 6.25 µg/mL (≈ 8.22 µM) | 21 mm | 17 mm | 25 µg/mL (≈ 32.9 µM) | 12.5 µg/mL (≈ 16.4 µM) | 28 mm | 25 mm | 28 mm | 50 µg/mL (≈ 65.7 µM) | 25 µg/mL (≈ 32.9 µM) | 25 µg/mL (≈ 32.9 µM) | 6.25 µg/mL (≈ 8.22 µM) | 15 mm | 23 mm | 19 mm | 20 mm | 26 mm | 25 mm | 6.25 µg/mL (≈ 8.22 µM) | MIC [21]: 12.5 µg/mL (≈ 16.4 µM); zone of inhibition at 100 µg/disc [22]: 24 mm; MIC [23]: 12.5 µg/mL (≈ 16.4 µM); MIC [24]: 12.5 µg/mL (≈ 16.4 µM) |
| CCN1CCN(CC2SC(c3ccc(Cl)c(Cl)c3)N(c3ccc(Nc4nc(Oc5cc(=O)n(C)c6ccccc56)nc(N(C)C)n4)cc3)C2=O)CC1 (stereo unspecified) | 12.5 µg/mL (≈ 16.4 µM) | 12.5 µg/mL (≈ 16.4 µM) | 23 mm | 16 mm | 50 µg/mL (≈ 65.7 µM) | 25 µg/mL (≈ 32.9 µM) | 23 mm | 19 mm | 21 mm | 50 µg/mL (≈ 65.7 µM) | 25 µg/mL (≈ 32.9 µM) | 12.5 µg/mL (≈ 16.4 µM) | 25 µg/mL (≈ 32.9 µM) | 12 mm | 19 mm | 17 mm | 19 mm | 22 mm | 15 mm | 25 µg/mL (≈ 32.9 µM) | MIC [21]: 25 µg/mL (≈ 32.9 µM); zone of inhibition at 100 µg/disc [22]: 17 mm; MIC [23]: 50 µg/mL (≈ 65.7 µM); MIC [24]: 25 µg/mL (≈ 32.9 µM) |
| CCN1CCN(CC2SC(c3ccc(C)cc3)N(c3ccc(Nc4nc(Oc5cc(=O)n(C)c6ccccc56)nc(N(C)C)n4)cc3)C2=O)CC1 (stereo unspecified) | 50 µg/mL (≈ 70.8 µM) | 50 µg/mL (≈ 70.8 µM) | 26 mm | 24 mm | 50 µg/mL (≈ 70.8 µM) | 50 µg/mL (≈ 70.8 µM) | 23 mm | 26 mm | 21 mm | 50 µg/mL (≈ 70.8 µM) | 6.25 µg/mL (≈ 8.85 µM) | 50 µg/mL (≈ 70.8 µM) | 100 µg/mL (≈ 142 µM) | 23 mm | 24 mm | 24 mm | 27 mm | 24 mm | 26 mm | 50 µg/mL (≈ 70.8 µM) | MIC [21]: 6.25 µg/mL (≈ 8.85 µM); zone of inhibition at 100 µg/disc [22]: 24 mm; MIC [23]: 25 µg/mL (≈ 35.4 µM); MIC [24]: 25 µg/mL (≈ 35.4 µM) |

From ChEMBL document CHEMBL1933017, “Synthesis and biological evaluation of some thiazolidinones as antimicrobial agents” (2012)
